Data taken from ChEMBL document CHEMBL1255483, “Intra- and extracellular activities of dicloxacillin against Staphylococcus aureus in vivo and in vitro” (Antimicrob Agents Chemother, 2010).
≈ marks a conversion by molar mass, not a printed value. Calls of active or inactive are those of the source. The rule behind the calls is not given here.

How the values were obtained:
[1] = tested on: Staphylococcus aureus; assay: Bactericidal activity against Staphylococcus aureus ATCC 25923 assessed as log reduction in bacterial count at 100 times MIC after 5 hrs by time-kill assay; assay type: functional
Method in brief: (§1)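 Broth time-kill: MSSA at 10⁶ CFU/ml exposed to a wide range of dicloxacillin concentrations. CFU counted after 5 and 24 h and expressed as change in log₁₀ CFU/ml from time zero. Multiples refer to the MIC by CLSI microdilution at pH 7.4. n = 3.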

[2] = Ratio of fCmax in NMRI mouse at 300 mg/kg administered every 12 hrs to MIC for Staphylococcus aureus E19977; assay type: functional
Method in brief: (§2)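 Free Cmax/MIC was modelled, not measured. Single-dose subcutaneous plasma curves from NMRI mice were projected to the multiple-dose regimens. Free fraction came from a square-root fit of unbound fraction versus total concentration. Binding was measured by ultrafiltration of mouse plasma spiked with 10–400 mg/liter and held 1 h at 37°C. MIC was for strain E19977.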

[3] = Ratio of fCmax in NMRI mouse at 120 mg/kg administered every 3 hrs to MIC for Staphylococcus aureus E19977; assay type: functional; method in brief: as §2
[4] = tested on: Staphylococcus aureus; assay: Antimicrobial activity against Staphylococcus aureus ATCC 25923 by broth microdilution method at pH 5.4
[5] = tested on: Staphylococcus aureus; assay: Bacteriostatic activity against Staphylococcus aureus E19977 infected in human THP-1 cells at MIC after 5 hrs; assay type: functional, organism-based
Method in brief: (§3)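 Human THP-1 macrophages were infected with opsonized S. aureus at 4 bacteria per macrophage for 45 min. Non-phagocytized bacteria were removed by washing and a brief incubation in PBS with gentamicin 50 mg/liter. Cells were then incubated up to 24 h with DCX over a wide range of extracellular concentrations. The read-out was Δlog CFU per mg cell protein versus time zero (n = 3), with sigmoidal fitting and Cstatic by interpolation.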

[6] = fT>MIC in Staphylococcus aureus E19977 infected NMRI mouse at 200 mg/kg administered every 6 hrs; assay type: functional
Method in brief: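 Calculated percentage of 24 h at steady state that free plasma DCX exceeds the strain MIC (microdilution, pH 7.4). Concentrations were simulated from single subcutaneous dose plasma curves in NMRI mice (S. lutea bioassay), adjusted with a square-root model of concentration-dependent free fraction from ultrafiltration. The regimen was dosed subcutaneously in mice infected intraperitoneally with 10^7.4 CFU, and peritoneal CFU were read after 24 h of therapy.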

[7] = Ratio of fCmax in NMRI mouse at 400 mg/kg administered every 12 hrs to MIC for Staphylococcus aureus E19977; assay type: functional; method in brief: as §2
[8] = Ratio of fAUC (24 hrs) in NMRI mouse at 200 mg/kg administered every 6 hrs to MIC for Staphylococcus aureus E19977; assay type: functional
Method in brief: (§4)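 Modeled free AUC over 24 h divided by the MIC, not measured directly. Single subcutaneous DCX doses were given to NMRI mice, and plasma was assayed by S. lutea bioassay. Noncompartmental analysis used trapezoidal mean points plus a fitted monoexponential extrapolated to 24 h. Free fraction came from a square-root fit to plasma ultrafiltration binding (10–400 mg/liter spike, 1 h, 37°C). The MIC was measured by broth microdilution at pH 7.4.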

[9] = Ratio of fAUC (24 hrs) in NMRI mouse at 300 mg/kg administered every 12 hrs to MIC for Staphylococcus aureus E19977; assay type: functional; method in brief: as §4
[10] = tested on: Staphylococcus aureus; assay: Bacteriostatic activity against Staphylococcus aureus ATCC 25923 infected in human THP-1 cells at MIC after 24 hrs; assay type: functional, organism-based; method in brief: as §3
[11] = tested on: Staphylococcus aureus; assay: Antimicrobial activity against Staphylococcus aureus E19977 infected in human THP1 cells assessed as log reduction in bacterial count at MIC after 24 hrs by time-kill assay; assay type: functional, THP-1
Method in brief: (§5)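 Intracellular model in THP-1 macrophages: opsonized S. aureus was added at 4 bacteria per macrophage for 45 min. Non-phagocytized bacteria were removed by washing and brief PBS incubation with gentamicin (50 mg/liter). Cells were then incubated up to 24 h with a wide range of extracellular dicloxacillin concentrations. Result is change in log₁₀ CFU per mg cell protein from time zero. n = 3.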

[12] = tested on: Staphylococcus aureus; assay: Bactericidal activity against Staphylococcus aureus ATCC 25923 infected in human THP1 cells assessed as log reduction in bacterial count at 100 times MIC after 24 hrs by time-kill assay; assay type: functional, THP-1; method in brief: as §5
[13] = tested on: Staphylococcus aureus; assay: Bacteriostatic activity against Staphylococcus aureus E19977 infected in human THP-1 cells after 24 hrs; assay type: functional; method in brief: as §3
[14] = Ratio of fAUC (24 hrs) in NMRI mouse at 400 mg/kg administered every 12 hrs to MIC for Staphylococcus aureus E19977; assay type: functional; method in brief: as §4
[15] = tested on: Staphylococcus aureus; assay: Bactericidal activity against Staphylococcus aureus ATCC 25923 infected in human THP-1 cells assessed as log change in bacterial count after 24 hrs; assay type: functional; method in brief: as §3
[16] = Half-life in NMRI mouse at 60 mg/kg, sc; assay type: ADME, organism-based; design: dose 60 mg/kg, route subcutaneous; details: in vivo
Method in brief: (§6)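 Single subcutaneous DCX doses given to NMRI mice. Blood was collected into EDTA tubes, and plasma drug was assayed by microbiological bioassay with S. lutea ATCC 9391 (detection limit 1.5 mg/liter, linear to 100 mg/liter). Values came from noncompartmental analysis. Terminal half-life was fitted monoexponentially to the last four time points. AUC24 combined the trapezoidal rule over mean points with exact integration of the fitted curve extrapolated to 24 h.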

[17] = species: Mus musculus; assay: Protein binding in NMRI mouse at 60 mg/l by ultrafiltration; assay type: ADME, organism-based; details: in vivo
Method in brief: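 Plasma binding was measured by ultrafiltration. EDTA blood from healthy mice, or from NMRI mice infected intraperitoneally for 6 h with E19977, was spiked with DCX at 10–400 mg/liter, with PBS controls. Samples were held 1 h at 37°C, then centrifuged through 30-kDa filters at 3,000 × g for 8 min at 37°C. Total and filtrate drug were measured by S. lutea bioassay.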

[18] = tested on: Staphylococcus aureus; assay: Bactericidal activity against Staphylococcus aureus ATCC 25923 assessed as log change in bacterial count after 24 hrs; assay type: functional
Method in brief: (§7)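 Extracellular broth time- and concentration-kill test. The inoculum was ~10⁶ CFU/ml, exposed to a wide range of DCX concentrations, with CFU counted after 5 and 24 h. The read-out was Δlog CFU/ml versus time zero (mean ± SD, n = 3). A sigmoidal fit with slope 1 gave Emax and EC50. Cstatic was read by graphical interpolation as the concentration giving no change from the inoculum.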

[19] = AUC (24 hrs) in NMRI mouse at 60 mg/kg, sc; assay type: ADME, organism-based; design: time < 24 hr, dose 60 mg/kg, route subcutaneous; details: plasma; method in brief: as §6
[20] = Ratio of fCmax in NMRI mouse at 120 mg/kg administered every 24 hrs to MIC for Staphylococcus aureus E19977; assay type: functional; method in brief: as §2
[21] = tested on: Staphylococcus aureus; assay: Bactericidal activity against Staphylococcus aureus E19977 assessed as log reduction in bacterial count at 100 times MIC after 5 hrs by time-kill assay; assay type: functional; method in brief: as §1
[22] = tested on: Staphylococcus aureus; assay: Bacteriostatic activity against Staphylococcus aureus ATCC 25923 infected in human THP-1 cells at 10 times MIC after 5 hrs; assay type: functional, organism-based; method in brief: as §3
[23] = tested on: Staphylococcus aureus; assay: Antimicrobial activity against Staphylococcus aureus E19977 by broth microdilution method at pH 7.4
[24] = tested on: Staphylococcus aureus; assay: Bacteriostatic activity against Staphylococcus aureus ATCC 25923 after 24 hrs; assay type: functional; method in brief: as §7
[25] = AUC (24 hrs) in NMRI mouse at 300 mg/kg, sc; assay type: ADME, organism-based; design: time < 24 hr, dose 300 mg/kg, route subcutaneous; details: plasma; method in brief: as §6

SMILES: Cc1onc(-c2c(Cl)cccc2Cl)c1C(=O)N[C@@H]1C(=O)N2[C@@H]1SC(C)(C)[C@@H]2C(=O)O [DICLOXACILLIN]
- FC [1]: <1
- Ratio [2]: 196.76
- Ratio [3]: 61.6
- MIC [4]: 0.031 µg/mL (≈ 0.0659 µM)
- Activity [5]: Active
- fT>MIC [6]: 57.5%
- Ratio [7]: 291.53
- fAUC/MIC [8]: 411.61 h
- fAUC/MIC [9]: 439.15 h
- Activity [10]: Active
- FC [11]: 1
- FC [12]: <1
- Activity [13]: 0.89 mg/L
- fAUC/MIC [14]: 644.84 h
- Emax [15]: -1.19 deltalog10CFU/ml
- half-life [16]: 25 min
- Activity [17]: 89.5%
- Emax [18]: -3.19 deltalog10CFU/ml
- AUC at 24 h [19]: 70400 ng·h/mL
- Ratio [20]: 61.6
- FC [21]: <1
- Activity [22]: Active
- MIC [23]: 0.5 µg/mL (≈ 1.06 µM)
- Activity [24]: 0.07 mg/L
- AUC at 24 h [25]: 726 µg·h/mL
